High-throughput results as filed in PubChem.
Wnt act = activators of Wnt/beta-catenin signaling; Wnt/beta-catenin reporter cell assay, activator, plate reader; activation, % at 9.35 µM; actives 1.2% (n = 300,000); AID 743398; in the data active means activation above about 30%, passing the limit was not always enough; inconclusive means no clear call, values can overlap the other calls;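 further: 0% = neutral control wells and 100% = positive control wells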
HIV Env fusion = blocks HIV Env-driven cell-cell fusion. HeLa-JRFL Env/CEM21 cell fusion, luciferase. inhibition, % at 12.3 µM. actives 1.1% (n = 360,000);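 active means mean replicate inhibition score of at least 50 and every replicate individually at or above 50; inconclusive means only one of the two criteria met; inactive means mean below 50 and not all replicates reaching 50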;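 further: 0% = plate neutral controls and 100% = maraviroc near 300 nM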
Cneo AK release = Cryptococcus neoformans lysis via adenylate kinase release | C. neoformans lysis, adenylate kinase release luminescence, 4 h; normalised: neutral wells 0, clomiphene wells 100 | lysis activity, % at 15 µM | actives 0.2% (n = 360,000) | AID 651654;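 active means mean lysis activity across replicates of at least 80%, whatever share of replicates individually reach that level; inactive means mean lysis activity below 80%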
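Assay system: log-phase C. neoformans yeast / Quantity: yeast cell density of 5 × 10^6 cells/mL / Medium: fresh YPD growth medium / Compound: single dose / Timing: static 4 h at 37 °C with compound, 1 h detection / Measured by: adenylate kinase release luminescence / Read-out: lysis from increased AK signal / Benchmarks: Clomiphene as positive lysis control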
MITF act = MITF TRPM1 promoter activation in melanoma cells; SK-MEL-5 TRPM1-promoter luciferase, 24 h; % of positive control, neutral wells = 0; activation, % at 12.5 µM; actives 0.75% (n = 300,000); AID 588334;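 active means mean activation of at least 80% with every replicate also reaching 80%; inconclusive means mean reaches 80% but some replicate falls short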;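 further: 0% = neutral control wells and 100% = parthenolide positive control wells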
ERAP1 HTS inh = ERAP1 (human) enzyme inhibition | Q9NZ08 | inhibition, % at 10.7 µM | recombinant ERAP1, Leu-AMC fluorescence, 60 min | AID 652197 | actives 0.15% (n = 340,000);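 active means mean replicate inhibition of at least 30%, or all replicates individually reaching that 30% level; inactive means mean below 30% and not every replicate reaching it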;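 further: 0% = neutral control wells and 100% = L-leucinethiol positive control wells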
Target sequence (Q9NZ08 whole entry, looked up): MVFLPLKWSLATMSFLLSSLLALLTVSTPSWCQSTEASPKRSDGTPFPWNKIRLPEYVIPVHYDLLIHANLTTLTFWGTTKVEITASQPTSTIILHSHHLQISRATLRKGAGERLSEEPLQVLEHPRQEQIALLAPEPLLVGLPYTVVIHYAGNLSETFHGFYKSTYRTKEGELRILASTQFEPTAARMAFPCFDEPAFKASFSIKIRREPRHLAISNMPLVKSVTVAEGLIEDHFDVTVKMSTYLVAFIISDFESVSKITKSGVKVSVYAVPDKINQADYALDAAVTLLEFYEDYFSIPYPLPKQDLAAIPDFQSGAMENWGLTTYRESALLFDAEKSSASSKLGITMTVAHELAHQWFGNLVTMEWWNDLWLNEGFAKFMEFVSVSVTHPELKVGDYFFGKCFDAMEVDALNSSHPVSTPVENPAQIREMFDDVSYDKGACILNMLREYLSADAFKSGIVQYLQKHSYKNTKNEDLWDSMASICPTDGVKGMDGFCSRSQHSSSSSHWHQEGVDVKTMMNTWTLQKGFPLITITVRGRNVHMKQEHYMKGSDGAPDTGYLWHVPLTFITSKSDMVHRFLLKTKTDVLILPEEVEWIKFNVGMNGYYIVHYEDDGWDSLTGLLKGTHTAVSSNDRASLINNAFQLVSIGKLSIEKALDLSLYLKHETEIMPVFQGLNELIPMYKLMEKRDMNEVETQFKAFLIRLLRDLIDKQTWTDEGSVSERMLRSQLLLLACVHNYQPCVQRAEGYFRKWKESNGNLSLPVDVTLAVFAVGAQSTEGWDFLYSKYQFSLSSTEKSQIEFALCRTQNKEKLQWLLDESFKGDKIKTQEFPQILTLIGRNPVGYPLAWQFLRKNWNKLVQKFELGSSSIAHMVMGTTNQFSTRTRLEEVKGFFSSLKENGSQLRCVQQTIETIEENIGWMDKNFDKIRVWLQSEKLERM
esBAF inh = SWI/SNF esBAF complex inhibition; mouse ES cells, Bmi1-luciferase knock-in reporter, 24 h; 100% = twice the neutral-well signal; reporter increase, % at 12.5 µM; actives 2% (n = 350,000); in the data active means activation above about 40%; inconclusive means no clear call, values can overlap the other calls;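 further: 0% = median of the plate's neutral control wells and 100% = double that signal; a rise in the Bmi1 reporter signal indicates esBAF inhibition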
Numbers without * were called inactive; i = inactive; ? = inconclusive; nt = not tested or not shown; [ ] = remark or other dose. Most compounds without a hit are left out; they make up all but 3.5% or so of the library.

SMILES | Wnt act | HIV Env fusion | Cneo AK release | MITF act | ERAP1 HTS inh | esBAF inh
CCCC(=O)N1C[C@@H]2[C@H](c3ccccc31)[C@H](CO)N2Cc1cocn1 | nt | nt | -5 | nt | 2 | -1
O=C(Nc1ccc(F)c(Cl)c1)c1cccnc1 | -1 | -6 | 2 | nt | 2 | 10
CN(C)c1ccc(N=Cc2nc(-c3ccccc3)oc2OC(=O)c2ccccc2)cc1 | 35* | -89 | nt | 12 | nt | nt
Cc1cc(C)n(C(N)=NC(=O)c2ccc([N+](=O)[O-])cc2)n1 | 10 | -71 | 1 | 95* | 0 | ?
Fc1ccc2cnc(-c3ccccc3)c(-c3cc(C(F)(F)F)cc(C(F)(F)F)c3)c2c1 | -15 | 34 | 1 | -6 | 0 | 7
CN(C(=O)c1ccco1)c1nc(-c2ccc(F)cc2)cs1 | 0 | -65 | 8 | 80* | 0 | 27
COc1ccc(-c2ccc3c(c2)C2CC3CCN2S(=O)(=O)c2ccccc2C)cc1 (stereo unspecified) | -3 | 57* | 0 | -15 | 1 | 0
C[C@@H]1CN([C@@H](C)CO)S(=O)(=O)c2ccc(C#Cc3cccc(F)c3)cc2O[C@H]1CN(C)C | nt | 22[16.7 µM] | 7 | nt | 4 | -5
Cc1c(C(=O)Nc2c(F)cccc2F)sc2ncn(CC(=O)N3CCCCC3)c(=O)c12 | -2 | -8 | 0 | 1 | -1 | -5
CC(C)[C@H](NC(=O)c1ccco1)C(=O)NC12CC3CC(CC(C3)C1)C2 | 0 | 58* | nt | 2 | -3 | nt
CCn1c(O)c(C#N)c(C)cc1=O | 48* | 3 | 2 | nt | 0 | nt
COc1ccc(C(=O)NC(=S)Nc2ccccc2F)cc1 | 34* | nt | nt | 45 | nt | nt
CO[C@@H]1CC[C@@H]2CCOc3c(C#N)cccc3C(=O)N(C)[C@@H](C)C(=O)N(C)C[C@H]1O2 | nt | 19[16.7 µM] | 3 | nt | 3 | -6
Cc1[nH]n(C(N)=S)c(=O)c1N=Nc1cccc(C(F)(F)F)c1 | 27 | -64 | nt | 37 | -5 | nt
COc1ccc(C(=O)COC(=O)c2cccc(-n3cnnn3)c2)c(OC)c1 | 18 | -63 | 4 | 92* | -1 | 56*
COc1ccc(NN=Nc2ccc([N+](=O)[O-])cc2)cc1 | 8 | -79 | 1 | 99* | -2 | 49*
O=C(c1ccc(F)cc1)N1C[C@H]2[C@@H](c3ccccc31)[C@@H](CO)N2C(=O)c1ccccc1 | nt | nt | -3 | nt | -1 | -1
NC(=S)N/N=C/c1ccc(-c2cc(Cl)ccc2Cl)o1 | 0 | nt | 111* | -17 | 0 | 1
COc1ccc(-c2nc(CS(=O)(=O)CC(=O)Nc3ccc(Cl)cc3)c(C)o2)cc1 | -2 | 14 | 1 | 14 | 4 | 66*
C[C@H]1CN([C@@H](C)CO)C(=O)c2cc(NC(=O)CCC(F)(F)F)ccc2O[C@H]1CN(C)C(=O)Nc1ccc(C(F)(F)F)cc1 | nt | nt | 46 | nt | -4 | 0
Cc1cccc(C)c1OCc1nc2ccccc2[nH]1 | -2 | -9 | nt | 6 | 1 | nt
C/C=C/c1ccc([C@@H]2[C@@H](CO)N3C(=O)CN(Cc4ccccc4)C[C@@H]23)cc1 | nt | nt | nt | nt | -3 | nt
COc1cccc(C(=O)NNC(=O)c2cccc3ccccc23)c1 | -3 | -20 | 4 | 23 | 0 | 17
CC(C)NC(=O)Nc1ccc2c(c1)CC(=O)N([C@@H](C)CO)C[C@@H](C)[C@@H](CN(C)C(=O)Nc1ccccc1)O2 | nt | 10[16.7 µM] | -2 | nt | 1 | -3
Cc1ccc(CN(C)C(=O)c2ccc(S(=O)(=O)N3CCCCCC3)cc2)o1 | 36* | 17 | 0 | 13 | 0 | -2
SMILES | Wnt act | HIV Env fusion | Cneo AK release | MITF act | ERAP1 HTS inh | esBAF inh
COc1ccc(C(=O)Nc2sc(C)c(C)c2CN2CC(C)OC(C)C2)cc1 (stereo unspecified) | 9 | nt | nt | 10 | -3 | 72*
NNc1nc(-c2ccccc2Cl)nc2sc3c(c12)CCCC3 | 46* | 15 | -7 | 50 | nt | nt
O=C(Nc1ccc2nn(-c3ccccc3)nc2c1)c1ccco1 | nt | nt | 1 | nt | nt | 62*
C[N+](C)(C)CCC(=O)N1C/C(=C/c2ccccc2)C(=O)/C(=C\c2ccccc2)C1 | -7 | -12 | nt | -1 | 4 | nt
CN1c2ccc(Br)cc2[C@@H]2[C@@H](CCN2S(=O)(=O)c2ccccc2)[C@H]1CO | nt | nt | 3 | nt | -2 | 1
COc1ccc(S(=O)(=O)Nc2ccc3c(c2)CC(=O)N([C@@H](C)CO)C[C@@H](C)[C@H](CN(C)Cc2ccc(C(F)(F)F)cc2)O3)cc1 | nt | 73*[16.7 µM] | 9 | nt | -1 | 4
Cc1ccccc1S(=O)(=O)Oc1ccc2ccc(O)cc2c1 | 9 | -12 | -5 | nt | 1 | 74*
COCCNC(=O)[C@H]1[C@H](CO)[C@H]2Cn3c(cccc3=O)[C@H]2N1Cc1ccccc1OC | nt | nt | nt | nt | 0 | nt
O=C(c1ccc(C(F)(F)F)cc1)n1ccc(-c2cccs2)n1 | 42* | 0 | nt | -2 | -2 | nt
COc1ccccc1C(=O)Nc1ccc(N2CCN(S(C)(=O)=O)CC2)cc1 | nt | -79 | -5 | nt | nt | 44*
C[C@@H]1CN([C@@H](C)CO)C(=O)c2cc(NC(=O)c3ccncc3)ccc2O[C@@H](C)CCCCO[C@H]1CN(C)C(=O)NC1CCCCC1 | nt | -14[16.7 µM] | 2 | nt | 2 | 3
O=C(Nc1nnc([C@@H]2C[C@H](O)[C@@H](CO)O2)s1)Nc1ccccc1F | 39* | -8 | 6 | nt | -3 | 6
CCC(=O)Nc1cc(C)c(NC(=O)c2ccco2)cn1 | 0 | -2 | 4 | 3 | nt | 5
N/C(=N\OC(=O)c1ccc(Cl)cc1Cl)c1ccccc1 | nt | -255 | -5 | -9 | nt | -67
COc1ccc(S(=O)(=O)N[C@@H]2C=C[C@@H](CC(=O)N3CCC(Cc4ccccc4)CC3)O[C@@H]2CO)cc1 | nt | nt | nt | nt | -3 | nt
CCCCNC(=O)C1CC(c2cccc(F)c2)=NO1 (stereo unspecified) | 32* | -36 | -4 | 89* | 9 | 85*
COc1ccccc1-c1ccc2c(c1)O[C@H](CN(C)C(=O)c1ccccc1)[C@H](C)CN([C@@H](C)CO)S2(=O)=O | nt | -49[16.7 µM] | -3 | nt | 1 | 1
CCCNc1ncnc2c1cnn2C1CCCCO1 (stereo unspecified) | 10 | 0 | 1 | -6 | -12 | 13
COc1ccc(S(=O)(=O)N/N=C\c2ccc3c(c2)OCO3)c(OC)c1 | -9 | 43 | -1 | -4 | -4 | nt
CCOC(=O)c1ccc(-c2ccc3c(c2)CCC3)nc1C | 38* | -187 | -1 | 76 | -3 | 38
Cn1c2ccccc2c(=O)c2cc(C#Cc3ccc(N)cc3)ccc21 | -3 | -56 | -1 | 49 | nt | 1
Cc1cccc(C2NC(=O)c3c(sc(C)c3C)N2)c1O (stereo unspecified) | nt | nt | nt | -9 | nt | 16
COc1ccc2c3c(n(C)c2c1)[C@@H](CO)N(C(=O)NC(C)C)CC31CCN(CC2CCCCC2)CC1 | nt | nt | nt | nt | -2 | nt
COCC#Cc1ccc2c(c1)O[C@@H](CN(C)S(=O)(=O)c1cccc(OC)c1)[C@@H](C)CN([C@H](C)CO)S2(=O)=O | nt | -4[16.7 µM] | -3 | nt | 4 | -2
COc1ccccc1CNC(=O)C[C@@H]1C[C@H]2c3cc(NC(=O)Nc4ccccc4F)ccc3O[C@H]2[C@@H](CO)O1 | nt | -15[16.7 µM] | 94* | nt | 3 | -6
